Reference: publication PMC8286641 (European Journal of Drug Metabolism and Pharmacokinetics, 2021)

Key:
ENT1 [1] = target: T1, ENT1 (Homo sapiens, UniProt Q99808); assay: Prediction of in vivo ENT1 inhibition; settings: predicted if Imax,u/IC50 ≥ 0.1
T1 sequence (Q99808 1-456): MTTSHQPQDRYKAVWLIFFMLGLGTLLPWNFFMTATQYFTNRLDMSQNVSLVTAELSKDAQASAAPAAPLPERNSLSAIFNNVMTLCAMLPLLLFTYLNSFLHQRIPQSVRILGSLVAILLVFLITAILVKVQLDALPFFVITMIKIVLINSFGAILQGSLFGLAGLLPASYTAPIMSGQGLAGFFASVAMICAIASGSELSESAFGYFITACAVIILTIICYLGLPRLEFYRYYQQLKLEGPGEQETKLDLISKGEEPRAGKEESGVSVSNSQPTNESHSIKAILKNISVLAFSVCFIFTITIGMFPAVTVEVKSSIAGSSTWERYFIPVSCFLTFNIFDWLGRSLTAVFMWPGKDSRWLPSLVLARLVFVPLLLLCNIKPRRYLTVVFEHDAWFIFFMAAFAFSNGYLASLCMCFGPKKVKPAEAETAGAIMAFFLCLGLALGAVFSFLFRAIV
Method in brief: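 Unbound peak plasma level (Imax,u) was obtained from literature Cmax and unbound fraction and divided by in vitro ENT1 IC50. Inhibition was predicted when the ratio was ≥ 0.1, following FDA drug-interaction guidance.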

ENT2 = target: T2, ENT2 (Homo sapiens, UniProt Q14542); assay: Prediction of in vivo ENT2 inhibition; settings: Imax,u/IC50 greater than 0.1
T2 sequence (Q14542 1-456): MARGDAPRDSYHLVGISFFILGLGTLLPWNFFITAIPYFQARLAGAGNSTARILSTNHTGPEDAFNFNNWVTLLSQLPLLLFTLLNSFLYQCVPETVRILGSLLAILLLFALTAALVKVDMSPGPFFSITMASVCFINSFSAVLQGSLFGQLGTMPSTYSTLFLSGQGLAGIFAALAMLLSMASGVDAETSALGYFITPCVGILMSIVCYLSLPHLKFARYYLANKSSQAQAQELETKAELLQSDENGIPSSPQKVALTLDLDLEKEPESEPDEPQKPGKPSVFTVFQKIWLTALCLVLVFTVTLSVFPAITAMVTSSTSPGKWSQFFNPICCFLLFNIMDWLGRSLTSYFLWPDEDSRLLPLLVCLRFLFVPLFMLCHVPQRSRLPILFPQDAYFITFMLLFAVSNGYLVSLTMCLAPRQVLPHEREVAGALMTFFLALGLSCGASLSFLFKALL
Method in brief: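 Imax,u from literature Cmax and unbound fraction was divided by ENT2 IC50, using the FDA guidance threshold of 0.1. […] Uptake was counted by scintillation, normalised to protein, and fitted to a four-parameter logistic curve; three independent assays.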

ENT1/ENT2 = assay: Lorlatinib accumulation assay in HAP1 wild-type, ENT1-KO and ENT2-KO cells; assay type: cell-based, human; settings: 10 µM lorlatinib, ENT1-KO, ENT2-KO cells
Method in brief: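 HAP1 wild-type, ENT1-KO and ENT2-KO cells were grown in Iscove's modified Dulbecco's medium with 10% fetal calf serum and penicillin/streptomycin. Cells were exposed to 10 µM test compound for 5 min at 37 °C, without or with 0.1 µM (ENT1) or 100 µM (ENT1/ENT2) NBMPR. They were then washed twice in ice-cold PBS and lysed in distilled water. Lysates underwent acetonitrile extraction, and compound was quantified by LC–MS/MS (C18 column, ESI+).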

ENT1 [2] = target: T1, ENT1; assay: Inhibition of ENT1-mediated [3H]-uridine uptake in HAP1 ENT2-KO cells; assay type: cell-based; settings: 10 µM TKI; for % inhibition of ENT1 activity (mean ± SD): HAP1-ENT2 KO cells, [3H]-uridine uptake 5 min at 37 °C; for ENT1 inhibitor class: HAP1 ENT2-KO cells
[3] = Maximum plasma concentration of TKIs; assay type: in vivo; settings: from Cmax and fu
OCT1 = settings: cited from earlier work
MATE2-K = settings: read-out: IC50 MATE2-K; cited from earlier work
MATE1 = settings: read-out: IC50 MATE1; cited from earlier work
[4] = test system: organic anion transporter (OAT) 3 (SLC22A8); settings: read-out: IC50 OAT3; cited from earlier work
OCT2 = settings: read-out: IC50 OCT2; cited from earlier work

| Predicted in vivo inhibition (ENT1 [1]) | Predicted in vivo inhibition (in words) (ENT2) | Substrate for ENT1/ENT2 (ENT1/ENT2; ± NBMPR) | % inhibition of ENT1 activity (mean ± SD) (ENT1 [2]) [%] | Imax,u (maximum unbound plasma concentration) [3] [nM] | SMILES | Cellular accumulation of lorlatinib (ENT1/ENT2; 5 min at 37 °C, without or with 0.1 or 100 µM NBMPR) | ENT1 inhibitor class (ENT1 [2]) | Effect on OCT1 activity (in words) (OCT1) | IC50 (MATE2-K) [µM] | IC50 (MATE1) [µM] | IC50 [4] [µM] | IC50 (OCT2) [µM] |
| --- | --- | --- | --- | --- | --- | --- | --- | --- | --- | --- | --- | --- |
| Yes | should also be clinically relevant | not a substrate for either ENT1 or ENT2 | 86.6 ± 6.4 | 485 | C[C@H]1Oc2cc(cnc2N)-c2c(nn(C)c2C#N)CN(C)C(=O)c2ccc(F)cc21 [Lorlatinib, (10R)-7-amino-12-fluoro-2,10,16-trimethyl-15-oxo-10,15,16,17-tetrahydro-2H-8,4-(metheno)pyrazolo[4,3-h][2,5,11]-benzoxadiazacyclotetradecine-3-carbonitrile] | similarly accumulate in HAP1 wild-type, ENT1-KO, and ENT2-KO cells | potent (inhibit ENT1 by more than 60%) |  |  |  |  |  |
|  |  |  | 34.1 ± 13.2 |  | N#CC[C@H](C1CCCC1)n1cc(-c2ncnc3[nH]ccc23)cn1 [Ruxolitinib, ruxolitinib] |  | weak (decreased ENT1 activity by less than 35% and can thus be considered as weak ENT1 inhibitors) | fails to alter that of OCT1 | < 10 | < 10 | < 10 | < 10 |
